Converted amounts (≈) assume the structure as drawn.
How the values were obtained:
Assay type in all cases: functional
Nakaseomyces glabratus = experiment: Antifungal activity against Candida glabrata after 24 hrs
In short: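 Broth microdilution: pure compound stock in DMSO, serially diluted from 1000 to 0.97 μg/mL in sterile distilled water. Each dilution was mixed with an equal volume of standardized C. glabrata suspension in yeast medium. Sterile water served as growth control, and dilutions without organism as negative control. After 24 h at 37 °C, MIC was read as the first well without turbidity.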

Bacillus cereus = experiment: Antibacterial activity against Bacillus cereus after 24 hrs
In short: (§1)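 Broth microdilution MIC. Compound stock in DMSO, serially diluted 1000 to 0.97 μg/mL in sterile distilled water. Bacteria were freshly grown in double-strength Mueller-Hinton broth and adjusted to 108 CFU/mL. Equal volumes of dilution and suspension were mixed. Sterile water well served as growth control, and dilutions without organism as negative control. After 37 °C for 24 h, MIC was read as the first well without turbidity.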

Drechslera = experiment: Antifungal activity against Drechslera sorokinianse at 200 ug/mL after 7 to 10 days by agar tube dilution technique relative to ketoconazole
In short: (§2)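 Agar tube dilution against plant pathogenic fungi. Compound in DMSO was mixed into molten SDA to a final 200 μg/mL and solidified as slants at room temperature. Slants were inoculated with 4×4 mm plugs cut from 1-week cultures and incubated 7–10 days at 29 °C. Linear growth (mm) was measured, and % inhibition was calculated against a DMSO-only medium control. Ketoconazole served as the reference drug.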

Akanthomyces muscarius = experiment: Antifungal activity against Cephalosporium ophidicola at 200 ug/mL after 7 to 10 days by agar tube dilution technique; in short: as §2
Micrococcus luteus = experiment: Antibacterial activity against Micrococcus luteus after 24 hrs; in short: as §1
Fusarium solani = experiment: Antifungal activity against Fusarium solani at 200 ug/mL after 7 to 10 days by agar tube dilution technique relative to ketoconazole; in short: as §2
Escherichia coli = experiment: Antibacterial activity against Escherichia coli after 24 hrs; in short: as §1
Ceratobasidium cereale = experiment: Antifungal activity against Rhizoctonia cerealis at 200 ug/mL after 7 to 10 days by agar tube dilution technique; in short: as §2
Pseudomonas aeruginosa = experiment: Antibacterial activity against Pseudomonas aeruginosa after 24 hrs; in short: as §1
Staphylococcus aureus = experiment: Antibacterial activity against Staphylococcus aureus after 24 hrs; in short: as §1

| MIC (Bacillus cereus) [µg/mL] | MIC (Micrococcus luteus) [µg/mL] | MIC (Escherichia coli) [µg/mL] | MIC (Pseudomonas aeruginosa) [µg/mL] | MIC (Staphylococcus aureus) [µg/mL] | Compound | MIC (Nakaseomyces glabratus) [µg/mL] | inhibition at 200 µg/mL (Drechslera) [%] | inhibition at 200 µg/mL (Akanthomyces muscarius) [%] | inhibition at 200 µg/mL (Fusarium solani) [%] | inhibition at 200 µg/mL (Ceratobasidium cereale) [%] |
| --- | --- | --- | --- | --- | --- | --- | --- | --- | --- | --- |
| – | – | – | – | – | CC(=O)N1CCN(c2ccc(OCC3COC(Cn4ccnc4)(c4ccc(Cl)cc4Cl)O3)cc2)CC1 (stereo unspecified) [KETOCONAZOLE] | 62.5 (≈ 118 µM) | – | – | – | – |
| 125 (≈ 562 µM) | 250 (≈ 1120 µM) | 250 (≈ 1120 µM) | 250 (≈ 1120 µM) | 250 (≈ 1120 µM) | C=C1CCC[C@H](CO)CC[C@@H]2[C@@H]1CC2(C)C | 125 (≈ 562 µM) | 75 | 100 | 59 | 100 |
| 125 (≈ 387 µM) | 125 (≈ 387 µM) | 250 (≈ 774 µM) | 62.5 (≈ 193 µM) | 7.81 (≈ 24.2 µM) | O=C(N[C@H](CO)[C@H](O)c1ccc([N+](=O)[O-])cc1)C(Cl)Cl [CHLORAMPHENICOL] | – | – | – | – | – |
